Screens from PubChem.
MC4R antagonist: antagonists of human melanocortin 4 receptor (MC4R); P32245; hit rate 0.48% among 360,000; inhibition, % at 6.5 µM; MC4R-expressing cells, MTII-stimulated cAMP, LANCE TR-FRET;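 active = inhibition above its plate's cutoff, the mean of tested wells on that plate plus 3 SD, cut at about 29% in these data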
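system = U2OS cells with stable human MC4R expression | also added = Melanotan II challenge after compound preincubation | dosing = one concentration, 6.5 µM nominal | incubation = compound 30 min, challenge 1 h, detection 1 h | measured by = TR-FRET with Eu-cAMP and labeled anti-cAMP, 671 nm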
NR1D1 modulator: Rev-erb alpha (human) modulation | Rev-erbα–FITC-DNA binding, fluorescence polarization, 90 min | activity, % at 10 µM | hit rate 0.79% among 370,000 | AID 1259318;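 active = activity above about 14%, limit read from the data; passing the limit was not always enough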
Target sequence (P20393 whole entry, looked up): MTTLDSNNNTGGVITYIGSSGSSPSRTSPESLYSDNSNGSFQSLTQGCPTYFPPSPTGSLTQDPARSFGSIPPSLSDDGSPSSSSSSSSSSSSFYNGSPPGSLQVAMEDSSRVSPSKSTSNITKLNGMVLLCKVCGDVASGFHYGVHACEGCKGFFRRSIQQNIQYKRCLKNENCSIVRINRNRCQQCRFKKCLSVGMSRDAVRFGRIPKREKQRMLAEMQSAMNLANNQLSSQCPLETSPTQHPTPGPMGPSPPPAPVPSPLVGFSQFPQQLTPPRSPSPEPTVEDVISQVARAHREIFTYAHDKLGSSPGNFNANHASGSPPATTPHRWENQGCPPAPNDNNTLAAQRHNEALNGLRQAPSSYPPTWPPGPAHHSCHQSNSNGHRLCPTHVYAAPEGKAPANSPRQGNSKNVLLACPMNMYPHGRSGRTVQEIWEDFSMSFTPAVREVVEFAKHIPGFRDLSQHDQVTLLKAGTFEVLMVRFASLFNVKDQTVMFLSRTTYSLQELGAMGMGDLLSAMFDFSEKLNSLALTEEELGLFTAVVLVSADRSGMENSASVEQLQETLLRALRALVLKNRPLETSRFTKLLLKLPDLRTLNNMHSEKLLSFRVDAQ
NTR1 ag: NTR1 (human) agonism; P30989; NTR1-U2OS beta-arrestin-GFP spot imaging, agonist mode; activation, % at 20 µM; hit rate 0.17% among 330,000;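 active = activation at or above 40% of the spot to cytoplasm intensity ratio, with at least 20 cells analyzed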
MC4R barr agon: human MC4R agonism via beta-arrestin; hit rate 0.98% among 360,000; activation, % at 8.9 µM; U2OS MC4R beta-arrestin complementation, luminescence; percent of melanotan II response, DMSO zero; P32245;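 active = activation above a per-plate cutoff, the mean activation of sample wells on that plate plus 3 SD, cut at about 8% in these data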
PG9 binder: binds the HIV-1 gp120 antibody PG9; TR-FRET gp120-PG9 antibody binding; hit rate 0.43% among 360,000; inhibition, % at 6.7 µM; in the data active = inhibition above about 8.5%
U2OS cAMP counter: nonselective cAMP signaling inhibitor, MC4R antagonist counter-screen; inhibition, % at 6.5 µM; shares compounds with MC4R antagonist; parental U2OS, forskolin cAMP, LANCE TR-FRET; hit rate 26% among 1,600;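 active = mean inhibition over triplicates above the low-control well mean plus 3 SD, set per campaign, cut at about 13% in these data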;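 also: signal is single emission at 671 nm which falls as cellular cAMP rises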
MC4R antag conf: human MC4R cAMP antagonism confirmation; shares compounds with MC4R antagonist; MC4R-expressing cells, MTII-stimulated cAMP, TR-FRET; inhibition, % at 6.5 µM; hit rate 27% among 1,600; AID 602195; in the data active = inhibition above about 29%
PG9 bind confirm: confirmation of small molecules binding HIV-1 gp120 antibody PG9; hit rate 90% among 1,500; inhibition, % at 6.7 µM; AID 651571; TR-FRET PG9 antibody binding, biochemical; shares compounds with PG9 binder; in the data active = inhibition above about 9%
PGV04 Ab binding: binds control antibody PGV04 in PG9 binder counter-screen. hit rate 95% among 1,500. inhibition, % at 6.7 µM. shares compounds with PG9 binder. TR-FRET PGV04 antibody-gp120 binding, biochemical; in the data active = inhibition above about 9.5%
PG9 bind DR: PG9 antibody binding, dose response | shares compounds with PG9 binder | TR-FRET PG9 antibody-gp120 binding inhibition | IC50, µM | 95 tested, under 10 active | AID 651848; in the data active = IC50 below about 10 µM
PGV04 binding DR: counter-screen for PG9 binders: binding to control antibody PGV04; shares compounds with PG9 binder; TR-FRET binding to control antibody PGV04; IC50, µM; hit rate 20% among 95
PG126 DR counter: counter-screen for PG9 binders: binding to control antibody PG126; IC50, µM; TR-FRET binding to antibody PG126, counterscreen; hit rate 20% among 95; shares compounds with PG9 binder
Rev-erbA confirm: Rev-erb alpha (human) modulation, hit confirmation | hit rate 61% among 3,000 | Rev-erb alpha FITC-DNA binding, fluorescence polarization, 90 min | activation, % at 25 µM | shares compounds with NR1D1 modulator;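 active = activation at or above a set limit, or at least 3 SD above the negative control mean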
Large screens that a line does not name were inactive (follow-up assays come after a bar, where shown); ! = not confirmed by another sample. A selection: hits, their analogues and other compounds. The true share with any hit is near 2.5%. Rule as the data show it, unless noted: active = IC50 below about 9 µM; inactive = the rest.

O=C(O)Cn1nc2c3c(cccc3c1=O)-c1ccccc1-2	none
CC(C)(C)OC(=O)NCCc1nnc(S(=O)(=O)Cc2ccc(Cl)cc2Cl)o1	MC4R antagonist 31 | U2OS cAMP counter inactive | MC4R antag conf 38
COc1ccc(-c2cc(C(=O)Nc3ccc(Br)cc3)no2)cc1	MC4R antagonist 29, NR1D1 modulator 35 | U2OS cAMP counter inactive | MC4R antag conf inactive | Rev-erbA confirm inactive
CN1Cc2nnn(Cc3ccccc3)c2-c2ccccc2S1(=O)=O	none (no result: MC4R antagonist, NTR1 ag, MC4R barr agon, PG9 binder)
CN(C(=O)CO)c1c(I)c(C(=O)NCC(O)CO)c(I)c(C(=O)NCC(O)CO)c1I (stereo unspecified)	none (no result: MC4R antagonist, NTR1 ag, MC4R barr agon, PG9 binder)
COc1ccccc1Cn1c(=S)[nH]c2ccc(F)cc2c1=O	MC4R antagonist 65, PG9 binder 32 | U2OS cAMP counter 50 | MC4R antag conf 100 | PG9 bind confirm 18 | PGV04 Ab binding 17 | PG9 bind DR inactive | PGV04 binding DR inactive | PG126 DR counter inactive
COc1cccc(OC)c1C(=O)N=c1sc2cc(S(C)(=O)=O)ccc2n1C	none
Cc1ccccc1OCC(=O)Nc1sc(C(=O)Nc2cccc(C)c2C)c(C)c1C#N	MC4R antagonist 105, NR1D1 modulator 54 (no result: PG9 binder) | U2OS cAMP counter inactive | MC4R antag conf inactive | Rev-erbA confirm 23
CC1=NOC(=O)/C1=C\c1ccc(-c2ccccc2Br)o1	MC4R antagonist 62, PG9 binder 14 (no result: NTR1 ag) | U2OS cAMP counter inactive | MC4R antag conf inactive | PG9 bind confirm 30 | PGV04 Ab binding 54
COc1ccccc1CNC1CCC12CCC(c1ccccc1)CC2 (stereo unspecified)	none (no result: MC4R antagonist, NTR1 ag, MC4R barr agon, PG9 binder)
COC(=O)C(CN)CN1C(=O)c2ccccc2C1=O (stereo unspecified)	none (no result: MC4R antagonist, NTR1 ag, MC4R barr agon, PG9 binder)
CC(=O)c1ccc(OCc2cc(C(=O)NCC3CCCCO3)no2)cc1 (stereo unspecified)	none
COC[C@H]1CCCN1c1ccc2c(c1)O[C@H]1CCN(C1)S2(=O)=O	none (no result: MC4R antagonist, NTR1 ag, MC4R barr agon, PG9 binder)
O=C(Cn1nc2sc3ccccc3n2c(=O)c1=O)c1cccs1	none
COc1ccc(-c2cc(C(=O)Nc3cc(C)on3)no2)cc1OC	MC4R antagonist 31, NR1D1 modulator 36 | U2OS cAMP counter inactive | MC4R antag conf inactive | Rev-erbA confirm 29
CC(=O)c1sccc1NC(=O)c1ccccc1C(=O)O	MC4R antagonist 72, PG9 binder 36 | U2OS cAMP counter 29 | MC4R antag conf 61 | PG9 bind confirm 39 | PGV04 Ab binding 47
CC(C)Cc1ccc(-c2cc3nc(NCCc4ccc(S(N)(=O)=O)cc4)ccn3n2)cc1	MC4R antagonist 29, NR1D1 modulator 35 (no result: NTR1 ag) | U2OS cAMP counter inactive | MC4R antag conf inactive | Rev-erbA confirm 24
C[C@@H]1CN([C@H](C)CO)C(=O)CCCn2nncc2CO[C@H]1CN(C)Cc1ccc(C(F)(F)F)cc1	MC4R antagonist 31.3 (no result: NTR1 ag) | U2OS cAMP counter inactive | MC4R antag conf inactive
C=CCn1c(=S)[nH]c2scc(-c3cccs3)c2c1=O	MC4R antagonist 51, PG9 binder 9.3 (no result: NTR1 ag) | U2OS cAMP counter 17 | MC4R antag conf inactive | PG9 bind confirm 9.8 | PGV04 Ab binding 10
Cc1nc2ccc(Br)cc2c(-c2ccccc2)c1C(=O)O	MC4R antagonist 35, PG9 binder 55 | U2OS cAMP counter 48 | MC4R antag conf 96 | PG9 bind confirm 65 | PGV04 Ab binding 77
Nc1c(C(=O)Nc2ccccc2F)sc2nc(Cc3ccccc3)cc(C(F)(F)F)c12	MC4R antagonist 111, NR1D1 modulator 108 | U2OS cAMP counter inactive | MC4R antag conf inactive | Rev-erbA confirm 81
CCOC(=O)c1c(-c2ccc(F)cc2)csc1NC(=O)CN1C(=O)NC2(CCCCC2C)C1=O (stereo unspecified)	MC4R antagonist 32, NR1D1 modulator 21 | U2OS cAMP counter inactive | MC4R antag conf inactive | Rev-erbA confirm inactive
Cc1sc2ncnc(Sc3ccccc3C(=O)O)c2c1C	MC4R antagonist 97, PG9 binder 31 | U2OS cAMP counter 50 | MC4R antag conf 87 | PG9 bind confirm 37 | PGV04 Ab binding 46
COc1cc2c(cc1NC(=O)Nc1ccc(C)cc1)oc1ccccc12	none
COc1ccc(-c2csc(NC(=O)c3ccc(N4C(=O)CCC4=O)cc3)n2)cc1	MC4R antagonist 50, NR1D1 modulator 27, PG9 binder 29 | U2OS cAMP counter 25 | MC4R antag conf 42 | PG9 bind confirm 28 | PGV04 Ab binding 50 | Rev-erbA confirm inactive
COc1cc(-c2nnc(SCC(=O)NN=Cc3c[nH]c4ccccc34)n2-c2ccccc2)cc(OC)c1OC	none (no result: MC4R antagonist, NTR1 ag, MC4R barr agon, PG9 binder)
Cc1sc2ncnc(SCC(=O)N3CCCCC3)c2c1C	none
S=c1[nH]ncn2c1cc1oc3ccccc3c12	MC4R antagonist 34, NR1D1 modulator 34 | U2OS cAMP counter 22 | MC4R antag conf 41 | Rev-erbA confirm 20
O=C(CSc1nnc(Cc2cccs2)n1-c1ccccc1)Nc1ccccc1-c1ccccc1	none (no result: MC4R antagonist, NTR1 ag, MC4R barr agon, PG9 binder)
Cc1ccc(-c2cc(C(=O)O)c3cc(Br)ccc3n2)s1	MC4R antagonist 36, PG9 binder 23 | U2OS cAMP counter 16 | MC4R antag conf 31! | PG9 bind confirm 28 | PGV04 Ab binding 43
Cc1cc(Br)c2nc3c(c(C(=O)O)c2c1)CCCCC3	MC4R antagonist active, PG9 binder 75 (no result: NTR1 ag) | U2OS cAMP counter active | PG9 bind confirm 74 | PGV04 Ab binding 88
Cc1cc(N2CCNC[C@@H]2C)ccc1N1CCS(=O)(=O)CC1	none (no result: MC4R antagonist, NTR1 ag, MC4R barr agon)
CC(C)(C)c1nc(SCC(=O)NC2CCCC2)c2ccccc2n1	MC4R antagonist 29, PG9 binder 9.9 | U2OS cAMP counter inactive | MC4R antag conf inactive | PG9 bind confirm 13 | PGV04 Ab binding 17
Cc1cccc2[nH]c3c(=O)n(CCN4CCNCC4)cnc3c12	none
